Assay results: ChEMBL document CHEMBL2057114, “Non-nucleoside inhibitors of the measles virus RNA-dependent RNA polymerase: synthesis, structure-activity relationships, and pharmacokinetics” (J Med Chem, 2012)
Converted amounts (≈) assume the structure as drawn.

How the values were obtained:
Measles morbillivirus [1] = assay: Antiviral activity against Measles virus Alaska infected african green monkey Vero cells expressing human SLAM assessed as decrease in virus-induced cytopathic effect; type: functional, organism-based
[2] = Solubility of the compound at pH 7.4 by nephelometric analysis; type: physicochemical; conditions: buffer
Method in brief: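 Aqueous solubility was measured by nephelometry in buffer at pH 7.4.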

Vero = assay: Cytotoxicity against african green monkey Vero cells after 24 hrs by MTT assay; type: cell-based; conditions: chlorocebus sabaeus
Caco-2 = assay: Efflux ratio of permeability in human Caco2 cells; type: ADME, cell-based
Method in brief: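 Caco-2 bidirectional permeability assay, with efflux ratio calculated from the two transport directions.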

[3] = Metabolic stability of the compound in human liver S9 fractions assessed as compound remaining after 1 hr; type: ADME, subcellular, S9 fraction; conditions: read-out: Stability
Method in brief: (§1)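 Compound incubated one hour in liver S9 fraction, with the percentage of parent compound remaining as the readout.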

Measles morbillivirus [4] = assay: Inhibition of Measles virus RdRp expressed in baby hamster BSR-T7/5 cells by firefly luciferase mini replicon assay; type: cell-based
Method in brief: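 BSR-T7/5 cells were transfected with plasmids encoding MeV L, N and P plus a firefly luciferase minigenome reporter, then incubated with a range of inhibitor concentrations or vehicle. Luciferase activity in cell lysates was read 36 h post-transfection relative to vehicle, and dose-response curves were built; three experiments.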

[5] = Metabolic stability of the compound in mouse liver S9 fractions assessed as compound remaining after 1 hr; type: ADME, subcellular, S9 fraction; conditions: read-out: Stability; method in brief: as §1
Measles morbillivirus [6] = assay: Antiviral activity against Measles virus Alaska infected african green monkey Vero cells expressing human SLAM assessed as decrease in viral titer at EC50 of cytopathic inhibition; type: functional, organism-based
Rattus norvegicus [7] = assay: Oral bioavailability in Sprague-Dawley rat at 10 mg/kg; type: ADME, organism-based; conditions: in vivo
Method in brief: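 Rats were dosed 2 mg/kg i.v. and 10 mg/kg p.o., and oral bioavailability F was derived by comparing the two routes.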

[8] = Tmax in Sprague-Dawley rat at 10 mg/kg, po; type: ADME, organism-based; set-up: dose 10 mg/kg, route oral; conditions: in vivo
Method in brief: (§2)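 Oral gavage at 10 and 50 mg/kg to Sprague-Dawley rats, given as a suspension in PEG200/0.5% methylcellulose (10/90), n = 4 per group. Plasma concentration was followed over time, and PK parameters were estimated by non-compartmental analysis.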

[9] = Tmax in Sprague-Dawley rat at 50 mg/kg, po; type: ADME, organism-based; set-up: dose 50 mg/kg, route oral; conditions: in vivo; method in brief: as §2
[10] = Cmax in Sprague-Dawley rat at 10 mg/kg, po; type: ADME, organism-based; set-up: dose 10 mg/kg, route oral; conditions: in vivo; method in brief: as §2
[11] = Cmax in Sprague-Dawley rat at 50 mg/kg, po; type: ADME, organism-based; set-up: dose 50 mg/kg, route oral; conditions: in vivo; method in brief: as §2
[12] = Half life in Sprague-Dawley rat at 10 mg/kg, po; type: ADME, organism-based; set-up: dose 10 mg/kg, route oral; conditions: in vivo; method in brief: as §2
[13] = Half life in Sprague-Dawley rat at 50 mg/kg, po; type: ADME, organism-based; set-up: dose 50 mg/kg, route oral; conditions: in vivo; method in brief: as §2
[14] = AUC (0 to t) in Sprague-Dawley rat at 10 mg/kg, po; type: ADME, organism-based; set-up: dose 10 mg/kg, route oral; conditions: plasma; method in brief: as §2
[15] = AUC (0 to t) in Sprague-Dawley rat at 50 mg/kg, po; type: ADME, organism-based; set-up: dose 50 mg/kg, route oral; conditions: plasma; method in brief: as §2
[16] = AUC (0 to infinity) in Sprague-Dawley rat at 10 mg/kg, po; type: ADME, organism-based; set-up: time infinity, dose 10 mg/kg, route oral; conditions: plasma; method in brief: as §2
[17] = AUC (0 to infinity) in Sprague-Dawley rat at 50 mg/kg, po; type: ADME, organism-based; set-up: time infinity, dose 50 mg/kg, route oral; conditions: plasma; method in brief: as §2
Rattus norvegicus [18] = assay: Ratio of Cmax for ERDRP-00519 to Cmax for AS-136a in Sprague-Dawley rat at 10 to 50 mg/kg; type: ADME, organism-based; set-up: dose 10-50 mg/kg; conditions: in vivo
Rattus norvegicus [19] = assay: Ratio of AUC for ERDRP-00519 to AUC for AS-136a in Sprague-Dawley rat at 10 to 50 mg/kg; type: ADME, organism-based; set-up: dose 10-50 mg/kg; conditions: in vivo

Row | SMILES | EC50 (Measles morbillivirus [1]) | solubility kinetic [2] | other results
1 | Cn1nc(C(F)(F)F)cc1C(=O)Nc1ccc(S(=O)(=O)N2CCCCC2)cc1 | 2 µM | < 15 µg/mL | CC50 (Vero): > 75 µM; Ratio (Caco-2): 1.1; remaining at 1 h [3]: 69%; inhibition (Measles morbillivirus [4]): Dose-dependent effect; remaining at 1 h [5]: 79%
2 | Cn1nc(C(F)(F)F)cc1C(=O)Nc1ccc(S(=O)(=O)N2CCCCC2CN2CCOCC2)cc1 (configuration not stated) | 9.3 µM |  | 
3 | Cn1nc(C(F)(F)F)cc1C(=O)Nc1ccc(S(=O)(=O)c2ccccc2O)cc1 | 4.5 µM | 67 µg/mL (≈ 158 µM) | 
4 | Cn1nc(C(F)(F)F)cc1C(=O)Nc1ccc(S(=O)(=O)N2CCCCC2CN)cc1 (configuration not stated) | 55 µM |  | 
5 | Cn1nc(C(F)(F)F)cc1C(=O)Nc1ccc(S(=O)(=O)N2CCCCC2CCN2CCOCC2)cc1 (configuration not stated) | 4.6 µM | 55 µg/mL (≈ 104 µM) | 
6 | COCOCC1CCCN(S(=O)(=O)c2ccc(NC(=O)c3cc(C(F)(F)F)nn3C)cc2)C1 (configuration not stated) | 3.8 µM |  | 
7 | Cn1nc(C(F)(F)F)cc1C(=O)Nc1ccc(S(=O)(=O)N2CCCC[C@H]2CCN2CCOCC2)cc1 | 2.5 µM | 60 µg/mL (≈ 113 µM) | EC50 (Measles morbillivirus [6]): 0.06 µM; CC50 (Vero): > 75 µM; F (Rattus norvegicus [7]): 39%; Ratio (Caco-2): 2.6; remaining at 1 h [3]: 24%; Tmax [8]: 1.1 h; Tmax [9]: 1.5 h; Cmax [10]: 195 ng/mL; Cmax [11]: 823 ng/mL; half-life [12]: 2.2 h; half-life [13]: 6.5 h; AUC(0-t) [14]: 683 ng·h/mL; AUC(0-t) [15]: 3520 ng·h/mL; AUC(0-inf) [16]: 818 ng·h/mL; AUC(0-inf) [17]: 7860 ng·h/mL; inhibition (Measles morbillivirus [4]): Dose-dependent effect; Ratio (Rattus norvegicus [18]): 10; Ratio (Rattus norvegicus [19]): 10
8 | Cn1nc(C(F)(F)F)cc1C(=O)Nc1ccc(S(=O)(=O)c2ccccc2CN2CCOCC2)cc1 | > 75 µM |  | 
9 | C=Cc1ccccc1S(=O)(=O)c1ccc(NC(=O)c2cc(C(F)(F)F)nn2C)cc1 | > 50 µM |  | 
10 | Cn1nc(C(F)(F)F)cc1C(=O)Nc1ccc(S(=O)(=O)N2CCCCC2CCCO)cc1 (configuration not stated) | 2.7 µM |  | 
11 | Cn1nc(C(F)(F)F)cc1C(=O)Nc1ccc(S(=O)(=O)N2CCCCC2CO)cc1 (configuration not stated) | 2.8 µM | 61 µg/mL (≈ 137 µM) | CC50 (Vero): > 75 µM
12 | CCOC(=O)CCC1CCCCN1S(=O)(=O)c1ccc(NC(=O)c2cc(C(F)(F)F)nn2C)cc1 (configuration not stated) | 6.7 µM |  | 
13 | Cn1nc(C(F)(F)F)cc1C(=O)Nc1ccc(S(=O)(=O)N2CCCCC2CN=[N+]=[N-])cc1 (configuration not stated) | 1.5 µM |  | 
14 | CN(C)CC1CCCCN1S(=O)(=O)c1ccc(NC(=O)c2cc(C(F)(F)F)nn2C)cc1 (configuration not stated) | > 150 µM |  | 

More lines, in order of falling EC50 (Measles morbillivirus [1]), values ahead:

Row | EC50 (Measles morbillivirus [1]) | solubility kinetic [2] | SMILES | other results
15 | 25 µM |  | CCOC(=O)COCC1CCCCN1S(=O)(=O)c1ccc(NC(=O)c2cc(C(F)(F)F)nn2C)cc1 (configuration not stated) | 
16 | 16 µM |  | COCOCC1CCN(S(=O)(=O)c2ccc(NC(=O)c3cc(C(F)(F)F)nn3C)cc2)CC1 | 
17 | 14 µM |  | CC(=O)NCC1CCCCN1S(=O)(=O)c1ccc(NC(=O)c2cc(C(F)(F)F)nn2C)cc1 (configuration not stated) | 
18 | 8.3 µM |  | Cn1nc(C(F)(F)F)cc1C(=O)Nc1ccc(S(=O)(=O)N2CCCC[C@@H]2CCO)cc1 | 
19 | 8.3 µM |  | Cn1nc(C(F)(F)F)cc1C(=O)Nc1ccc(S(=O)(=O)N2CCCCC2COCCO)cc1 (configuration not stated) | 
20 | 6.8 µM |  | CCOC(=O)/C=C/C1CCCCN1S(=O)(=O)c1ccc(NC(=O)c2cc(C(F)(F)F)nn2C)cc1 (configuration not stated) | 
21 | 4.5 µM |  | CC(=O)Oc1ccccc1S(=O)(=O)c1ccc(NC(=O)c2cc(C(F)(F)F)nn2C)cc1 | 
22 | 3.7 µM |  | Cn1nc(C(F)(F)F)cc1C(=O)Nc1ccc(S(=O)(=O)N2CCCCC2/C=C/CO)cc1 (configuration not stated) | 
23 | 3.5 µM | 46 µg/mL (≈ 105 µM) | Cn1nc(C(F)(F)F)cc1C(=O)Nc1ccc(S(=O)(=O)c2ccccc2CO)cc1 | CC50 (Vero): > 75 µM
24 | 3.1 µM |  | Cn1nc(C(F)(F)F)cc1C(=O)Nc1ccc(S(=O)(=O)N2CCCC[C@H]2CCO)cc1 | 
25 | 3.1 µM | < 15 µg/mL | COc1ccccc1S(=O)(=O)c1ccc(NC(=O)c2cc(C(F)(F)F)nn2C)cc1 | CC50 (Vero): > 75 µM
26 | 2.8 µM | 22 µg/mL (≈ 53.7 µM) | Cn1nc(C(F)(F)F)cc1C(=O)Nc1ccc(S(=O)(=O)c2ccccc2)cc1 | EC50 (Measles morbillivirus [6]): 0.09 µM; CC50 (Vero): > 75 µM
27 | 2.7 µM | 62 µg/mL (≈ 135 µM) | Cn1nc(C(F)(F)F)cc1C(=O)Nc1ccc(S(=O)(=O)N2CCCCC2CCO)cc1 (configuration not stated) | EC50 (Measles morbillivirus [6]): 0.1 µM; CC50 (Vero): > 75 µM
28 | 1.5 µM |  | COCOCC1CCCCN1S(=O)(=O)c1ccc(NC(=O)c2cc(C(F)(F)F)nn2C)cc1 (configuration not stated) | 
